Reference: ChEMBL document CHEMBL1123657, “Anthrapyrazole anticancer agents. Synthesis and structure-activity relationships against murine leukemias” (J Med Chem, 1987)

Assays:
P388 [1] = assay: Optimal dose per injection in mg/kg required to inhibit growth of P388 leukemia cells in mice; assay type: functional, Mus musculus
Procedure, shortened: (§1)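 P388 leukemia implanted ip in mice; drug given ip on days 1 and 5 (ip/ip; D1,5), dosed in mg/kg per injection. Read-out is treated/control (T/C, %) with cures counted, reported at the optimal dose.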

P388 [2] = assay: Activity against P388 leukemia cells in mice, by intraperitoneal dosing and net log tumor cell kill was reported; assay type: functional, Mus musculus
P388 [3] = assay: Inhibition of P388 leukemia cells in mice, measured as percent treated to the control values with the number of 30 day survivors; assay type: functional, Mus musculus; procedure, shortened: as §1
L1210 [4] = assay: Compound was tested in vitro against murine L1210 leukemia;IA means inactive; assay type: functional, cell-based, Mus musculus
L1210 [5] = assay: Compound was tested in vitro against murine L1210 leukemia; IA is inactive.; assay type: functional, cell-based, Mus musculus
P388 [6] = assay: Tested for activity against P388 leukemia cells in mice, by intraperitoneal dosing and percent treated to the control values with the number of 30 day survivors i; assay type: functional, Mus musculus
Procedure, shortened: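 P388 leukemia implanted intraperitoneally in mice. Compound given ip on days 1 and 5, as mg/kg per injection across a dose series. Read-out is median survival of treated mice as a percentage of untreated controls (T/C %), taken at the optimal dose, with cures noted.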

L1210 [7] = assay: Tested in vitro against murine L1210 leukemia.; assay type: functional, cell-based; conditions: Mus musculus
B16 [8] = assay: Optimal dose per injection in mg/kg required to inhibit growth of murine B-16 melanoma in vivo; assay type: functional, Mus musculus
Procedure, shortened: (§2)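 Murine B-16 melanoma in vivo: tumor implanted ip, compound given ip on days 1–9 (ip/ip; D1–9), dosed as mg/kg per injection. Activity expressed as T/C (%) plus number of cures, taken at the optimal dose.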

B16 [9] = assay: Tested for activity against murine B-16 melanoma in mice and percent treated to the control values with the number of 60 day survivors; assay type: functional, Mus musculus; procedure, shortened: as §2

IC50 (L1210 [5]) | Compound | Dose (P388 [1]) | Activity (P388 [2]) | T/C (P388 [3]) | IC50 (L1210 [4]) | T/C (P388 [6]) | IC50 (L1210 [7]) | Optimal dose (B16 [8]) | T/C (B16 [9])
 | CCCCCCNc1ccc2c3c(nn2CCO)-c2ccccc2C(=O)c13 | 100 mg/kg | -1.6 | 98% | Not Active |  |  |  | 
Not Active | CCN(CC)CCNc1cccc2c1C(=O)c1cccc3c1c-2nn3C.Cl |  |  |  |  |  |  |  | 
 | CCN(CC)CCn1nc2c3c(cccc31)C(=O)c1c(NCCNCCO)cccc1-2.Cl | 12.5 mg/kg | -1.3 |  |  | 117% | 230 nM |  | 
 | CCN(CC)CCn1nc2c3c(c(NCCN)ccc31)C(=O)c1ccccc1-2.Cl | 25 mg/kg | -1.5 |  |  | 104% | 46 nM |  | 
 | Cl.NCCn1nc2c3c(c(NCCNCCO)ccc31)C(=O)c1c(O)ccc(O)c1-2 | 12.5 mg/kg | > 6.7 | 270% |  |  | 580 nM | 3 mg/kg | 306%
 | Cl.O=C1c2c(O)ccc(O)c2-c2nn(CCO)c3ccc(NCCNCCO)c1c23 | 200 mg/kg | 6.8 | 271% |  |  | 780 nM | 80 mg/kg | 246%
 | COc1cccc2c1C(=O)c1c(O)c3c(c(O)c1C2=O)C[C@@](O)(C(=O)CO)C[C@@H]3O[C@H]1C[C@H](N)[C@H](O)[C@H](C)O1 [DOXORUBICIN] | 8 mg/kg | 5.6 | 225% |  |  | 69 nM | 1 mg/kg | 434%
